High-throughput results as filed in PubChem BioAssay.
APP 5'UTR act: APP 5'UTR luciferase reporter activation | SH-SY5Y APP 5'UTR luciferase reporter, luminescence; zero percent = DMSO vehicle wells | activation, % at 2 µM | 190,000 tested, 1% active | AID 1276;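 active = activation above a set limit, based on mean plus 3 SD of controls, cut at about 140% in these data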
STAT3 blocker: inhibitors of IL-6 induced STAT3 signaling; U3A cells, IL-6 STAT3-luciferase reporter, luminescence; host cell line lacks STAT1; inhibition, % at 5.5 µM; 190,000 tested, 0.89% active; AID 862;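 active = inhibition above the mean inhibition across all screened compounds plus 3 SD, cut at about 44% in these data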;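 also: 0% = DMSO only wells and 100% = 100 µM nifuroxazide control wells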
STAT3 act: STAT3 signaling activation. 190,000 tested, 0.91% active. activation (% of control), % at 5.6 µM. U3A cells, IL-6 STAT3-luciferase reporter, luminescence; 100% = signal with IL-6 EC80 alone. AID 871;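 active = activation above the screen-wide mean of compound activation plus 3 SD, cut at about 130% in these data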;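 also: 0% = background luminescence of wells with medium and substrate only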
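Test system: Human STAT1-deficient U3A cells with stable STAT3-luciferase reporter | Also added: Interleukin-6, 33 ng/mL | Timing: Compound pre-incubation 1 h before IL-6, then 6 h stimulation at 37 °C | Technique: Luciferase reporter luminescence | Read-out: Percent of IL-6-only median luminescence | Benchmarks: IL-6-only wells as 100% reference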
NF-kB expr up: NF-kB expression increase, human neuronal cells. fold change at 12.5 µM. 190,000 tested, 1.6% active. NF-kB reporter expression; hits give high values; in the data active = fold change above about 3.3
STAT1 blocker: STAT1 signaling inhibition. NIH 3T3 STAT1-luciferase reporter, IFN-gamma, luminescence. inhibition, % at 5.5 µM. 200,000 tested, 0.35% active. AID 920;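 active = inhibition above a set limit, the mean inhibition across all tested compounds plus 3 SD, cut at about 34% in these data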;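 also: 0% = IFN-gamma with DMSO and 100% = IFN-gamma with 300 µM nifuroxazide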
STAT1 act: STAT1 signaling activation. NIH 3T3 STAT1-luciferase reporter, IFN-gamma, luminescence; 100% = IFN-gamma alone, no compound. activation (% of control), % at 5.5 µM. 200,000 tested, 2.6% active. AID 932;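 active = activation above the screen-wide mean activation plus 3 SD, cut at about 130% in these data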;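 also: raw ratio to IFN-gamma control signal so 100% means no change and 0% no light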
Numbers without * were called inactive; . = no result shown. An excerpt weighted towards active compounds, which were near 4.9% of everything screened.

SMILES | APP 5'UTR act | STAT3 blocker | STAT3 act | NF-kB expr up | STAT1 blocker | STAT1 act
CCOc1cc(C2c3c(n[nH]c3C)C(=O)N2c2ccc(C)cc2)ccc1O (configuration not stated) | 7 | 8 | 97 | 1.1 | 2 | 98
CC(C)(C)C(=O)/C=C/Nc1ccccc1O | -11 | 12 | 88 | 3 | 10 | 90
CN(C)CCN(C)Cc1ccccc1Sc1cccc2ccccc12 | 9 | 8 | 96 | 0.54 | 3 | 97
Cn1c(-c2nnn(-c3ccc(F)cc3)n2)cc2ccccc21 | 159* | . | . | 4.1* | -51 | 149*
CCc1cccc2c1NC(=O)C2(O)CC(=O)c1cccs1 (configuration not stated) | 21 | 2 | 102 | 1 | 2 | 95
CCNC(=O)COC(=O)/C=C/c1ccccc1[N+](=O)[O-] | -9 | 6 | 92 | 1 | 16 | 85
Cc1[nH]n(-c2cccc(Cl)c2)c(=O)c1C=NC12CN3CN(CN(C3)C1)C2 | -15 | 10 | 100 | 1 | 5 | 94
CC/C(=N\NC(=O)c1csc(C)c1C)c1cccs1 | 80 | 12 | 92 | 5.2* | -43 | 138*
CCN(CC)CC(O)CN1C(=O)NC(C)(C)C1=O (configuration not stated) | 0 | 4 | 103 | 1.2 | -8 | 106
COc1ccc(C(=O)NCCNc2ccccc2[N+](=O)[O-])cc1 | 163* | 12 | 96 | 1.1 | -54 | 148*
CSc1nnc(-c2cc3c(s2)-c2ccccc2CC3)o1 | 122 | -71 | 164* | 3.2 | -41 | 136*
COc1cc2cc3c(N)c(C(=O)NCc4ccco4)sc3nc2cc1OC | 29 | 15 | 92 | 0.98 | -51 | 146*
Cc1ccc(NC(=O)c2ccccc2O)cc1 | 131 | 18 | 88 | 6* | -4 | 105
CCCCN(CCCC)c1nc2ccccc2nc1NS(=O)(=O)c1ccc(NC(C)=O)cc1 | 1 | 13 | 93 | 1 | 0 | 100
O=C(N/N=C\C=C\c1ccco1)c1cc(-c2ccc3ccccc3c2)n[nH]1 | 30 | 3 | 100 | 2 | -37 | 133*
CCOc1ccccc1NC(=O)C1CC(=O)n2ncnc2N1 (configuration not stated) | 6 | 6 | 100 | 0.9 | 2 | 99
Cc1c(Cl)cccc1NC(CC(=O)c1ccccc1)C(=O)O (configuration not stated) | 28 | -22 | 118 | 1.4 | 8 | 93
CCCCc1ccc(-c2nc(-c3ccncc3)no2)cc1 | 176* | 4 | 100 | 7* | -16 | 116
O=C(Nc1cccc2ccccc12)c1ccc([N+](=O)[O-])s1 | -25 | 31 | 76 | 3.8* | 9 | 91
Cc1cc(Oc2ccc(=O)n(C)n2)nc(=S)[nH]1 | -22 | 5 | 99 | 1.2 | 1 | 98
CCn1c(C)nc2cc(C(=O)N/N=C/c3ccccc3C)ccc21 | 96 | 18 | 86 | 3.9* | -45 | 143*
CN1OC(COC(=O)c2ccccc2)CC1c1ccccc1 (configuration not stated) | 19 | -3 | 109 | 1.3 | -33 | 130*
COc1cc(/C=N/Nc2nnc3c(n2)[nH]c2ccccc23)ccc1O | 10 | -2 | 98 | 1.2 | -36 | 133*
CC(=O)c1ccc(NC(=O)Nc2ccncc2)cc1 | 19 | 19 | 90 | 0.8 | 0 | 100
CC(NC(=O)Nc1nnc(C(F)(F)F)s1)(C(F)(F)F)C(F)(F)F | -1 | 82* | 31 | 0.49 | 62* | 43
SMILES | APP 5'UTR act | STAT3 blocker | STAT3 act | NF-kB expr up | STAT1 blocker | STAT1 act
Cn1c(=O)oc2cc(S(=O)(=O)N3CCCC(C(=O)Nc4ccccn4)C3)ccc21 (configuration not stated) | 3 | 13 | 93 | 0.98 | 7 | 94
CC(C)CNC(=O)Cn1c(=O)c2c(ncn2CC(C)C)n(Cc2ccccc2)c1=O | -1 | -4 | 104 | 0.94 | -1 | 101
O=C(CSc1nnc(-c2ccc(O)cc2)n1Cc1ccccc1)NNC(=O)c1ccc(Br)cc1 | 5 | -1 | 99 | 1 | -4 | 104
O=C(Nc1ccccc1)N1CCC(c2ccccc2)C1 (configuration not stated) | 78 | 13 | 90 | 3.1 | -41 | 138*
CC(=O)c1cn(CC(=O)NCc2cccnc2)c2ccccc12 | -8 | 10 | 94 | 1.1 | 7 | 93
Brc1ccccc1-c1nnc(CSc2nnnn2-c2ccccc2)o1 | 10 | -1 | 107 | 1.1 | -5 | 104
COc1ccc(CC(=O)NNC(=O)CSc2ccc(C)cc2)cc1 | -1 | -6 | 109 | 1.4 | -2 | 99
Clc1ccc(/C=N/Nc2ccccn2)cc1 | 31 | 25 | 83 | 2.5 | -35 | 135*
CCOC(=O)C1=C(CSc2nc(-c3ccccc3)ccc2C#N)OC(N)=C(C#N)C1c1ccc(OC)cc1 (configuration not stated) | 95 | -1 | 103 | 2.5 | -53 | 147*
Cc1cccc(/C=C/c2nc3ccccc3c(=O)[nH]2)c1 | 92 | 39 | 68 | 6.3* | -21 | 121
Cc1ccc(Cn2ccc(-c3cnc(-c4ccccc4)s3)n2)cc1 | 31 | 32 | 77 | 2.2 | -29 | 126
Cc1cccc(/C(N)=N/OC(=O)N2c3ccccc3Sc3ccccc32)c1 | 13 | 27 | 86 | 1.4 | -3 | 102
C/C(=N\Nc1cccc2cccnc12)c1ccc[nH]1 | 206* | -17 | 115 | 1.3 | -17 | 113
Cc1c(C(=O)NCc2ccoc2)oc2ccc3c(c12)C(=O)CC(C)(C)O3 | 120 | -1 | 106 | 3.9* | -49 | 146*
c1ccc(CNc2ncnc3c2oc2ccccc23)nc1 | 55 | -4 | 108 | 1.3 | -35 | 132*
CC(C)C(=O)OCc1cn(-c2ccc(Cl)c(Cl)c2)nn1 | -8 | 16 | 93 | 1 | 2 | 98
Cc1oc(CSCC2CCCO2)cc1C(=O)O (configuration not stated) | 13 | 0 | 103 | 1.1 | -52 | 148*
COc1ccc(NC(=O)/C(Cl)=C(/Cl)S(=O)(=O)Cc2ccc(C)cc2)cn1 | -86 | -7 | 111 | 0.17 | -37 | 133*
CCOC(=O)c1ccc(CNC(=O)c2n[nH]c(=O)c3ccccc23)o1 | -9 | 8 | 98 | 0.98 | 1 | 99
COC(=O)c1cc2ccsc2n1CC(=O)Nc1ccc(N(C)C)cc1 | -1 | 2 | 100 | 0.96 | 9 | 91
CCOc1ccc2nc(SCc3ccccc3C#N)sc2c1 | 116 | 6 | 104 | 2.9 | -38 | 134*
CC(C)NCc1nnc(-c2ccccc2Cl)o1 | 5 | 5 | 98 | 1.2 | -7 | 105
COc1cc(C(=O)Nc2cc(C)ccn2)cc(OC)c1OC | 16 | -1 | 105 | 1.2 | 2 | 98
O=C(Nc1nccs1)c1ccc(-c2ccc(F)cc2)o1 | 157* | 19 | 86 | 3.1 | -33 | 129*
CCc1nc(Nc2ccncc2)c2oc3ccccc3c2n1 | 27 | 10 | 97 | 3.6* | 15 | 86
